Screens: PubChem, several laboratories
697 NFkB inh – inhibitors of PMA/ionomycin-induced NF-kB reporter, 697 cells, primary screen, B-cell NF-kB inhibitor project, cell-based, luminescence, uHTS. actives 0.33% (n = 330,000). inhibition, % at 4 µM. 697 B-cell NF-kB luciferase reporter, 16 h; in the data active = inhibition above about 35%
IMP-1 inh-1 – IMP-1 metallo-beta-lactamase inhibitors, primary screen, biochemical, epi-absorbance readout, Pseudomonas aeruginosa enzyme; metallo-beta-lactamase IMP-1 (Pseudomonas aeruginosa); purified IMP-1, nitrocefin hydrolysis, epi-absorbance fluorescence; inhibition, % at 5.6 µM; actives 0.45% (n = 290,000);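 active = inhibition above the mean plus 3 SD of all compounds in the same screening run, cut at about 4.5% in these data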
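system = purified recombinant IMP-1 beta-lactamase | amount = 0.2 nM IMP-1, as dispensed | medium = HEPES buffer pH 7.1 with ZnSO4 and Brij 35 | times = 25 °C, 15 min preincubation, 25 min reaction | detection = plate fluorescence quenching by hydrolysis product, ex 480/em 530 nm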
aSyn UTR inh – MLPCN primary screen, SNCA 5' untranslated region | AID 1813, 2009 | alpha-synuclein 5'UTR reporter, inhibitor activity | inhibition, % (tested at 7.5 µM) | actives 0.82% (n = 300,000); in the data active = inhibition above about 60%;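 note: H4 neuroglioblastoma cells stably carrying SNCA 5'UTR luciferase fusion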
Jurkat NFkB inh – inhibitors of induced NF-kB luciferase reporter, primary screen, TCR NF-kB activation inhibitor project, cell-based, luminescence, uHTS; Jurkat, PMA/ionomycin-induced NF-kB luciferase reporter; inhibition, % at 4 µM; actives 0.53% (n = 330,000); AID 435003, 2010; in the data active = inhibition above about 50%
VIM-2 inhibitor – VIM-2 metallo-beta-lactamase inhibitors, primary screen, biochemical, epi-absorbance readout, Pseudomonas aeruginosa enzyme | purified VIM-2, nitrocefin hydrolysis, epi-absorbance fluorescence | inhibition, % at 5.6 µM | actives 0.89% (n = 290,000);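 active = inhibition above the mean of all tested compounds plus 3 SD, cutoff set per screening run, cut at about 7.5% in these data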;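 note: red hydrolysis product quenches plate fluorescence so inhibitors raise well fluorescence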
Mdm2-MdmX inh – inhibitors of human Mdm2-MdmX association, primary screen, cell-based, luminescence, split luciferase, SaOS-2, uHTS. Protein Mdm4 (Homo sapiens) + E3 ubiquitin-protein ligase Mdm2 (Homo sapiens), …. SaOS-2 split-luciferase Mdm2/MdmX complementation. inhibition, % at 8 µM. actives 3% (n = 330,000);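 active = inhibition of at least 50% at 8 µM in the primary screen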
IMP-1 inh-2 – IMP-1 metallo-beta-lactamase inhibitors, confirmation, selectivity assay for selective VIM-2 inhibitor project, biochemical, epi-absorbance readout, triplicate. AID 1856, 2009. purified IMP-1, nitrocefin hydrolysis, epi-absorbance fluorescence. inhibition, % at 5.6 µM. 1,300 tested, under 10 active. shares compounds with VIM-2 inhibitor; call rule not given here
VIM-2 FRET inh – VIM-2 inhibitors in FRET format, confirmation, artefact control for selective VIM-2 inhibitor project, biochemical, epi-absorbance artifact exclusion; inhibition, % at 5.6 µM; actives 23% (n = 1,300); purified VIM-2, CCF2 FRET substrate hydrolysis; shares compounds with VIM-2 inhibitor;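 active = inhibition above the mean of all tested compounds plus 3 SD, cut at about 19% in these data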
TEM-1 inh – TEM-1 serine beta-lactamase inhibitors, counter-screen for VIM-2 inhibitor project, biochemical, epi-absorbance, HTS. AID 1866, 2009. actives 3% (n = 1,300). shares compounds with VIM-2 inhibitor. Purified TEM-1, nitrocefin hydrolysis, epi-absorbance fluorescence. inhibition, % at 5.6 µM;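 active = inhibition above that campaign's mean inhibition plus 3 SD, cut at about 0.46% in these data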
VIM-2 inh conf – VIM-2 metallo-beta-lactamase inhibitors, confirmation, biochemical, epi-absorbance, hits shared with IMP-1 screen; AID 2187, 2009; shares compounds with VIM-2 inhibitor; actives 96% (n = 1,300); inhibition, % at 5.6 µM; purified VIM-2, nitrocefin hydrolysis;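 active = inhibition of the VIM-2 beta-lactamase enzyme above about 11% from the earlier first-round screen, limit read from the data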
Large screens that a line does not name were inactive (follow-up assays come after a bar, where shown). Rows were chosen to be rich in hits. Some 4.7% of all compounds tested hit in one or more screens of this group.

Cc1nc(NCCCn2ccnc2)c2oc3ccccc3c2n1	VIM-2 inhibitor 76 | IMP-1 inh-2 inactive | VIM-2 FRET inh inactive | TEM-1 inh inactive | VIM-2 inh conf 83
Cc1ccc(N(C)C(=O)CCS(=O)(=O)c2cc3c(cc2Cl)NC(=O)CO3)cc1	none
CC(=O)c1ccc(S(=O)(=O)N(C)CC(=O)NCC2CCCCC2)cc1	none
O=C(CSc1nnc2ccccn12)NC(=O)Cc1ccccc1	none
COc1ccccc1Nc1nc(NCCCN(C)C)nc(N)c1[N+](=O)[O-]	VIM-2 inhibitor 27 | IMP-1 inh-2 inactive | VIM-2 FRET inh inactive | TEM-1 inh inactive | VIM-2 inh conf 44
Cn1c(=O)c2c(SCc3cccnc3)nc(C3CC3)nc2n(C)c1=O	VIM-2 inhibitor 29 | IMP-1 inh-2 inactive | VIM-2 FRET inh inactive | TEM-1 inh inactive | VIM-2 inh conf 49
Cc1ccc(S(=O)(=O)N2C[C@@H]3[C@H]4CC[C@H](C4)[C@@H]3[C@@H](C)[C@@H]2c2cccn2Cc2ccccc2)cc1	none (no result: IMP-1 inh-1, aSyn UTR inh, Jurkat NFkB inh, VIM-2 inhibitor)
CN1CCN(CC(=O)Nc2c(C(=O)C3CC3)oc3ccccc23)CC1	VIM-2 inhibitor 21 | IMP-1 inh-2 inactive | VIM-2 FRET inh inactive | TEM-1 inh inactive | VIM-2 inh conf 36
Cc1cc(C)n2cc(CSc3nnc(-c4ccccc4)o3)nc2n1	VIM-2 inhibitor 16 | IMP-1 inh-2 inactive | VIM-2 FRET inh 30 | TEM-1 inh inactive | VIM-2 inh conf 21
CCCc1cc(NCCCN(C)C)n2c(nc3ccccc32)c1C#N	VIM-2 inhibitor 20.6 | IMP-1 inh-2 inactive | VIM-2 FRET inh inactive | TEM-1 inh 2.0 | VIM-2 inh conf 35.1
Cc1ccc2nc(Cl)c3cc(C(=O)NCCCN4CCCC4)sc3c2c1	VIM-2 inhibitor 13 | IMP-1 inh-2 inactive | VIM-2 FRET inh inactive | TEM-1 inh inactive | VIM-2 inh conf 27
Cc1ccccc1N=Nc1ccc(O)c2ncccc12	aSyn UTR inh inconclusive (no result: 697 NFkB inh, Jurkat NFkB inh, Mdm2-MdmX inh)
COc1ccc(S(=O)(=O)NCc2ccncc2)cc1NC(=O)c1ccccc1	none (no result: IMP-1 inh-1, VIM-2 inhibitor)
COc1cc2c(cc1OC)C1Cc3ccc(OC)c(OC)c3CN1CC2 (stereo unspecified)	none
CCO/N=C(\N)c1[nH]ncc1Br	none
CN(C)S(=O)(=O)c1cccc(NC(=O)CN2C(=O)NC(Cc3ccccc3)C2=O)c1 (stereo unspecified)	none (no result: IMP-1 inh-1, aSyn UTR inh, VIM-2 inhibitor)
c1ccc(CN2CCN(CCCNc3ccc4nnc(-c5ccccc5)n4n3)CC2)cc1	VIM-2 inhibitor 62.4 | IMP-1 inh-2 inactive | VIM-2 FRET inh inactive | TEM-1 inh 0.8 | VIM-2 inh conf 76.1
COc1ccc(S(=O)(=O)NCc2cccnc2)cc1C(=O)Nc1ccccc1	none
O=c1oc2cc(O[C@@H]3OC[C@@H](O)[C@H](O)[C@H]3O)ccc2c2ccccc12	VIM-2 inhibitor 16.1 | IMP-1 inh-2 inactive | VIM-2 FRET inh inactive | TEM-1 inh inactive | VIM-2 inh conf 28.5
O=C(CCn1nc(-c2ccccc2)c2ccccc2c1=O)NN1CCOCC1	none
COc1ccc(NS(=O)(=O)c2cc(NC(=O)C3CC3)ccc2N2CCCCC2)cc1	none
CSCc1cc(N(C)c2ccccc2)nc(-c2ccccn2)n1	VIM-2 inhibitor 64.0 | IMP-1 inh-2 inactive | VIM-2 FRET inh inactive | TEM-1 inh inactive | VIM-2 inh conf 72.2
Cc1nc(N2CCCC2)c2ccsc2n1	VIM-2 inhibitor 14 | IMP-1 inh-2 inactive | VIM-2 FRET inh inactive | TEM-1 inh inactive | VIM-2 inh conf 15
CCOC(=O)c1cnc(-n2nc(C)cc2C)nc1NCc1ccccc1	VIM-2 inhibitor 36 | IMP-1 inh-2 inactive | VIM-2 FRET inh inactive | TEM-1 inh inactive | VIM-2 inh conf 50
O=C(CCC1CCCN(C(=O)c2cc3ccccc3o2)C1)NCc1ccc(F)c(F)c1 (stereo unspecified)	none (no result: 697 NFkB inh, Jurkat NFkB inh, Mdm2-MdmX inh)
O=C1Nc2cc(C(=O)NCC3CCCO3)ccc2S/C1=C/c1ccccc1F (stereo unspecified)	none
N#CCSc1nc2cc(C(=O)N3CCC(C(N)=O)CC3)ccc2c2nc3ccccc3n12	VIM-2 inhibitor 24.3 | IMP-1 inh-2 inactive | VIM-2 FRET inh inactive | TEM-1 inh inactive | VIM-2 inh conf 40.0
Cc1cc(-c2ccccc2)nc2cc(C(=O)NCCCn3ccnc3)nn12	VIM-2 inhibitor 17 | IMP-1 inh-2 inactive | VIM-2 FRET inh inactive | TEM-1 inh inactive | VIM-2 inh conf 28
Brc1ccc(-c2ccccc2)cc1	none (no result: IMP-1 inh-1, aSyn UTR inh, VIM-2 inhibitor)
Cn1c(=O)c2c(nc(Oc3cccc(O)c3)n2C)n(C)c1=O	none
CCCC(C)NC(=S)NC(=O)c1cc(S(=O)(=O)N2CCOCC2)ccc1C (stereo unspecified)	none
O=C(N/N=C/C=C/c1cccc([N+](=O)[O-])c1)C(O)c1ccccc1 (stereo unspecified)	none
O=C(Cn1[nH]c(=O)c2ccccc2c1=O)NC1CCN(Cc2ccccc2)CC1	VIM-2 inhibitor 20.4 | IMP-1 inh-2 inactive | VIM-2 FRET inh inactive | TEM-1 inh inactive | VIM-2 inh conf 36.5
O=C(CCCN1C(=O)c2cccc3cccc(c23)C1=O)NC1CCS(=O)(=O)C1 (stereo unspecified)	VIM-2 inhibitor 14.8 | IMP-1 inh-2 inactive | VIM-2 FRET inh inactive | TEM-1 inh inactive | VIM-2 inh conf 21.8
COc1ccc(-n2c(C)cc(C3=NNC(=NC4CC4)SC3)c2C)cc1	none (no result: 697 NFkB inh, aSyn UTR inh, Jurkat NFkB inh, Mdm2-MdmX inh)
CN(C(=O)c1ccc2c(Cl)c3c(nc2c1)CCC3)c1ccccc1	none
C=CCN(CC=C)Cc1c(O)ccc2c1oc(=O)c1ccccc12	VIM-2 inhibitor 17 | IMP-1 inh-2 inactive | VIM-2 FRET inh inactive | TEM-1 inh inactive | VIM-2 inh conf 44
C[C@H](C(=O)O)c1cccc(C(=O)c2ccccc2)c1	none (no result: IMP-1 inh-1, VIM-2 inhibitor)
